In ChEMBL document CHEMBL3627646, “Synthesis and biological activity of amino acid derivatives of avarone and its model compound” (Bioorg Med Chem, 2015) one finds MIC, IC50 and LC50 data, which are given here for two compounds.

≈ marks a conversion by molar mass, not a printed value. Some results are limits rather than exact numbers.

The first data set deals with Bacillus subtilis. The data set is described as follows: Antibacterial activity against Bacillus subtilis ATCC 6633 after 24 hrs by microbroth double dilution method. It is filed as functional. Conditions: ATCC 6633, 24 h. The gist of the method:
(§1)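 Microbroth double dilution in Mueller Hinton broth; compound stock 10 mg/mL in DMSO serially halved across rows. Wells inoculated with 10 μL culture at 10^6 cells/mL, incubated 37 °C for 24 h. Amikacin row as positive control, DMSO row as negative control. MIC taken as lowest concentration inhibiting bacterial growth.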
A general note: Dilution methods test growth across graded concentrations, often in twofold steps.
For `CC1=CCC[C@H]2[C@](C)(CC3=CC(=O)C=C(NCC(=O)O)C3=O)[C@@H](C)CC[C@]12C`, inhibition of growth (MIC) required 407 µM (≈ 157 µg/mL).

As for `CC(C)[C@@H](NC1=CC(=O)C=C(C(C)(C)C)C1=O)C(=O)O`, it took 2240 µM (≈ 626 µg/mL) to inhibit growth (MIC). This MIC is about 5.5-fold higher than that of the compound before.

A further data set concerns Micrococcus luteus. The data set is described as follows: Antibacterial activity against Micrococcus luteus ATCC 4698 after 24 hrs by microbroth double dilution method. The format is functional. Conditions: ATCC 4698, 24 h. Summed up: as §1
For `CC1=CCC[C@H]2[C@](C)(CC3=CC(=O)C=C(NCC(=O)O)C3=O)[C@@H](C)CC[C@]12C`, the minimum inhibitory concentration (MIC) (in general, the least concentration at which growth counts as inhibited) is 101 µM (≈ 39 µg/mL).

The compound `CC(C)[C@@H](NC1=CC(=O)C=C(C(C)(C)C)C1=O)C(=O)O` registered an MIC of 1120 µM (≈ 313 µg/mL).

The test system of a further data set is HeLa. The data set is described as follows: Cytotoxicity against human HeLa cells assessed as cell survival after 72 hrs by MTT assay. The format is functional, cell-based.
Settings: not given
Summed up:
(§2)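 Cells seeded (HeLa 2000, MDA-MB-453 3000, others 5000 per well), treated 24 h later (K562 after 2 h). Five double-diluted final concentrations, 200–12.5 μM, from 10 mM DMSO stocks, in RPMI-1640 with 10% FBS, pH 7.2, 72 h. MTT 4 h at 37 °C, SDS added, A570 read next day. Survival relative to medium control; IC50 from survival curves; triplicate; cisplatin positive control.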
Take `CC1=CCC[C@H]2[C@](C)(CC3=CC(=O)C=C(NCC(=O)O)C3=O)[C@@H](C)CC[C@]12C`: the IC50 (in general, the point on the concentration scale where inhibition reaches its midpoint) is 19.9 µM.

On to `CC(C)[C@@H](NC1=CC(=O)C=C(C(C)(C)C)C1=O)C(=O)O`, for which the IC50 came to 96.5 µM.

The test system of the next data set is Clostridium sporogenes. The data set is described as follows: Antibacterial activity against Clostridium sporogenes ATCC 19404 after 24 hrs by microbroth double dilution method. The format is functional. Conditions: ATCC 19404, 24 h. The gist of the method: as §1
Compound `CC1=CCC[C@H]2[C@](C)(CC3=CC(=O)C=C(NCC(=O)O)C3=O)[C@@H](C)CC[C@]12C` displayed a minimum inhibitory concentration (MIC) of 407 µM (≈ 157 µg/mL).

For `CC(C)[C@@H](NC1=CC(=O)C=C(C(C)(C)C)C1=O)C(=O)O`, the lowest concentration to inhibit growth (MIC) was 2240 µM (≈ 626 µg/mL).

The test system of a further data set is Escherichia coli. The data set is described as follows: Antibacterial activity against Escherichia coli ATCC 25922 after 24 hrs by microbroth double dilution method. Conditions: ATCC 25922, 24 h. The format is functional. Summed up: as §1
For `CC1=CCC[C@H]2[C@](C)(CC3=CC(=O)C=C(NCC(=O)O)C3=O)[C@@H](C)CC[C@]12C`, 101 µM (≈ 39 µg/mL) was the least that counted as inhibitory (MIC).

`CC(C)[C@@H](NC1=CC(=O)C=C(C(C)(C)C)C1=O)C(=O)O` returned an MIC of 1120 µM (≈ 313 µg/mL).

The test system of a further data set is Proteus hauseri. The data set is described as follows: Antibacterial activity against Proteus hauseri ATCC 13315 after 24 hrs by microbroth double dilution method. The format is functional. Conditions: ATCC 13315, 24 h. The gist of the method:
as §1
With `CC1=CCC[C@H]2[C@](C)(CC3=CC(=O)C=C(NCC(=O)O)C3=O)[C@@H](C)CC[C@]12C`, inhibition of growth (MIC) required 811 µM (≈ 313 µg/mL).

`CC(C)[C@@H](NC1=CC(=O)C=C(C(C)(C)C)C1=O)C(=O)O` displayed an MIC of 4480 µM (≈ 1250 µg/mL).

The test system of a further data set is Salmonella enterica. The data set is described as follows: Antibacterial activity against Salmonella enterica ATCC 13076 after 24 hrs by microbroth double dilution method. It is filed as functional. Conditions: ATCC 13076, 24 h. Summed up: as §1
Consider `CC1=CCC[C@H]2[C@](C)(CC3=CC(=O)C=C(NCC(=O)O)C3=O)[C@@H](C)CC[C@]12C`, for which 407 µM (≈ 157 µg/mL) was the least that counted as inhibitory (MIC).

In turn, `CC(C)[C@@H](NC1=CC(=O)C=C(C(C)(C)C)C1=O)C(=O)O` displayed an MIC of 4480 µM (≈ 1250 µg/mL). This MIC is about 11-fold higher than that of the compound before.

Another data set concerns MRC5. The data set can be described thus: Cytotoxicity against human MRC5 cells assessed as cell survival after 72 hrs by MTT assay. The format is cell-based. Conditions: MRC5, 72 h. Summed up:
as §2
(In general: Tetrazolium dyes change colour on reduction, which living cells bring about.)
Consider `CC1=CCC[C@H]2[C@](C)(CC3=CC(=O)C=C(NCC(=O)O)C3=O)[C@@H](C)CC[C@]12C`, for which the IC50 stood at 183 µM.

Take `CC(C)[C@@H](NC1=CC(=O)C=C(C(C)(C)C)C1=O)C(=O)O`: the IC50 is more than 200 µM.

The subject of a further data set is K562. The data set is described as follows: Cytotoxicity against human K562 cells assessed as cell survival after 72 hrs by MTT assay. The format is functional, cell-based. Conditions: K562, 72 h. The gist of the method: as §2
Turning to `CC1=CCC[C@H]2[C@](C)(CC3=CC(=O)C=C(NCC(=O)O)C3=O)[C@@H](C)CC[C@]12C`, the IC50 amounted to 15.6 µM.

Turning to `CC(C)[C@@H](NC1=CC(=O)C=C(C(C)(C)C)C1=O)C(=O)O`, the IC50 is 57.8 µM.

Another data set relates to A549. The data set is described as follows: Cytotoxicity against human A549 cells assessed as cell survival after 72 hrs by MTT assay. It is filed as functional, cell-based. Conditions: A549, 72 h. The gist of the method: as §2
For the compound `CC1=CCC[C@H]2[C@](C)(CC3=CC(=O)C=C(NCC(=O)O)C3=O)[C@@H](C)CC[C@]12C`, the 50% inhibitory concentration (IC50) amounted to 46.7 µM.

Turning to `CC(C)[C@@H](NC1=CC(=O)C=C(C(C)(C)C)C1=O)C(=O)O`, the IC50 was 154 µM.

For the next data set, the system named is Staphylococcus aureus. The data set can be described thus: Antibacterial activity against Staphylococcus aureus ATCC 6538 after 24 hrs by microbroth double dilution method. It is filed as functional. Conditions: ATCC 6538, 24 h. Summed up:
as §1
For the compound `CC1=CCC[C@H]2[C@](C)(CC3=CC(=O)C=C(NCC(=O)O)C3=O)[C@@H](C)CC[C@]12C`, inhibition of growth (MIC) required 101 µM (≈ 39 µg/mL).

Regarding `CC(C)[C@@H](NC1=CC(=O)C=C(C(C)(C)C)C1=O)C(=O)O`, the MIC was found to be 1120 µM (≈ 313 µg/mL).

For another data set, the system named is Kocuria rhizophila. The data set can be described thus: Antibacterial activity against Kocuria rhizophila ATCC 9341 after 24 hrs by microbroth double dilution method. The format is functional. Conditions: ATCC 9341, 24 h. Summed up: as §1
Compound `CC1=CCC[C@H]2[C@](C)(CC3=CC(=O)C=C(NCC(=O)O)C3=O)[C@@H](C)CC[C@]12C` came in with a minimal inhibitory concentration (MIC) of 811 µM (≈ 313 µg/mL).

`CC(C)[C@@H](NC1=CC(=O)C=C(C(C)(C)C)C1=O)C(=O)O`: the MIC amounted to 4480 µM (≈ 1250 µg/mL).

The next data set relates to Aspergillus brasiliensis. The data set is described as follows: Antifungal activity against Aspergillus brasiliensis ATCC 16404 after 24 hrs by microbroth double dilution method. It is filed as functional. Conditions: ATCC 16404, 24 h.
With `CC1=CCC[C@H]2[C@](C)(CC3=CC(=O)C=C(NCC(=O)O)C3=O)[C@@H](C)CC[C@]12C`, it took 404 µM (≈ 156 µg/mL) to inhibit growth (MIC).

Consider `CC(C)[C@@H](NC1=CC(=O)C=C(C(C)(C)C)C1=O)C(=O)O`, for which the MIC was 2240 µM (≈ 626 µg/mL).

The test system of the next data set is Micrococcus flavus. The data set is described as follows: Antibacterial activity against Micrococcus flavus ATCC 10240 after 24 hrs by microbroth double dilution method. The format is functional. Conditions: ATCC 10240, 24 h. The gist of the method:
as §1
On to `CC1=CCC[C@H]2[C@](C)(CC3=CC(=O)C=C(NCC(=O)O)C3=O)[C@@H](C)CC[C@]12C`, for which the MIC came out at 407 µM (≈ 157 µg/mL).

The compound `CC(C)[C@@H](NC1=CC(=O)C=C(C(C)(C)C)C1=O)C(=O)O` yielded a minimum inhibitory concentration (MIC) of 2240 µM (≈ 626 µg/mL).

For the next data set, the system named is Saccharomyces cerevisiae. The data set is described as follows: Antifungal activity against Saccharomyces cerevisiae ATCC 9763 after 24 hrs by microbroth double dilution method. Conditions: ATCC 9763, 24 h. It is filed as functional.
In turn, `CC1=CCC[C@H]2[C@](C)(CC3=CC(=O)C=C(NCC(=O)O)C3=O)[C@@H](C)CC[C@]12C` had a minimum inhibitory concentration (MIC) of 100 µM (≈ 38.7 µg/mL).

On to `CC(C)[C@@H](NC1=CC(=O)C=C(C(C)(C)C)C1=O)C(=O)O`, for which the minimal inhibitory concentration (MIC) is 563 µM (≈ 157 µg/mL). This MIC lies about 5.6-fold higher than the previous one.

A further data set concerns Pseudomonas aeruginosa. The data set is described as follows: Antibacterial activity against Pseudomonas aeruginosa ATCC 9027 after 24 hrs by microbroth double dilution method. The format is functional. Conditions: ATCC 9027, 24 h. Summed up: as §1
In turn, `CC1=CCC[C@H]2[C@](C)(CC3=CC(=O)C=C(NCC(=O)O)C3=O)[C@@H](C)CC[C@]12C` registered an MIC of 407 µM (≈ 157 µg/mL).

For the compound `CC(C)[C@@H](NC1=CC(=O)C=C(C(C)(C)C)C1=O)C(=O)O`, the minimal inhibitory concentration (MIC) amounted to 2240 µM (≈ 626 µg/mL).

The next data set deals with Artemia salina. The data set is described as follows: Cytotoxicity in Brine shrimp assessed as nauplii mortality after 24 hrs. It is filed as organism-based. Conditions: in vivo. The gist of the method:
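Artemia salina eggs hatched in aerated tap water with dried yeast at 18–20 °C under illumination for 48 h, and freshly hatched nauplii were used. Compounds in DMSO (0.01–1 mg) were added to 950 µL artificial seawater containing 10–20 nauplii, with 5% final DMSO. After 24 h under illumination at room temperature, dead and surviving nauplii were counted and statistically analysed.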
With `CC1=CCC[C@H]2[C@](C)(CC3=CC(=O)C=C(NCC(=O)O)C3=O)[C@@H](C)CC[C@]12C`, the LC50 – broadly, the concentration that kills 50% of the test population – worked out at 487.1 ppm.

In the case of `CC(C)[C@@H](NC1=CC(=O)C=C(C(C)(C)C)C1=O)C(=O)O`, the median lethal concentration (LC50) is on record as 574.9 ppm.

System in a further data set: not listed separately
The data set is described as follows: Cytotoxicity against human Fem-X cells assessed as cell survival after 72 hrs by MTT assay. It is filed as functional, cell-based.
Settings: not given
The gist of the method:
as §2
Take `CC1=CCC[C@H]2[C@](C)(CC3=CC(=O)C=C(NCC(=O)O)C3=O)[C@@H](C)CC[C@]12C`: the IC50 is 17.8 µM.

For `CC(C)[C@@H](NC1=CC(=O)C=C(C(C)(C)C)C1=O)C(=O)O`, the IC50 was 24.6 µM.

Another data set deals with MDA-MB-453. The data set can be described thus: Cytotoxicity against human MDA-MB-453 cells assessed as cell survival after 72 hrs by MTT assay. The format is functional, cell-based. Conditions: MDA-MB-453, 72 h. Summed up: as §2
Regarding `CC1=CCC[C@H]2[C@](C)(CC3=CC(=O)C=C(NCC(=O)O)C3=O)[C@@H](C)CC[C@]12C`, the IC50 worked out at 5.84 µM.

`CC(C)[C@@H](NC1=CC(=O)C=C(C(C)(C)C)C1=O)C(=O)O`: the IC50 amounted to 133 µM.

For the next data set, the system named is Candida albicans. The data set can be described thus: Antifungal activity against Candida albicans ATCC 10231 after 24 hrs by microbroth double dilution method. The format is functional. Conditions: ATCC 10231, 24 h.
Compound `CC1=CCC[C@H]2[C@](C)(CC3=CC(=O)C=C(NCC(=O)O)C3=O)[C@@H](C)CC[C@]12C` had an MIC of 12.6 µM (≈ 4.86 µg/mL).

Turning to `CC(C)[C@@H](NC1=CC(=O)C=C(C(C)(C)C)C1=O)C(=O)O`, inhibition of growth (MIC) required 563 µM (≈ 157 µg/mL).
